Data: ChEMBL document CHEMBL4014313, “Probing Molecular Interactions between Human Carbonic Anhydrases (hCAs) and a Novel Class of Benzenesulfonamides” (J Med Chem, 2017)

target: Carbonic anhydrase 9 (Homo sapiens, UniProt Q16790); test: Inhibition of human carbonic anhydrase 9 incubated for 15 mins prior to testing by stopped flow CO2 hydration assay
Method in brief: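 Recombinant hCA isoform; stopped-flow CO2 hydration monitored by phenol red (0.2 mM) absorbance at 557 nm, 10−20 mM Hepes pH 7.5 or Tris pH 8.3, 20 mM Na2SO4 or NaClO4 for ionic strength; initial rates over 10−100 s, CO2 1.7 to 17 mM; inhibitor dilutions in water down to 0.01 nM, preincubated with enzyme 15 min at room temperature; uncatalyzed rate subtracted; Ki by nonlinear least squares, mean of at least three determinations.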

SMILES	Ki
COc1cc2c(cc1OC)C(c1ccc(Br)cc1)N(C(=O)c1ccc(S(N)(=O)=O)cc1)CC2 (racemic)	90.9 nM
COc1ccc2c(c1)CCN(C(=O)c1ccc(S(N)(=O)=O)cc1)C2c1ccccc1 (racemic)	39.2 nM
CCCOc1ccc2c(c1)CCN(C(=O)c1ccc(S(N)(=O)=O)cc1)C2c1ccccc1 (racemic)	44.5 nM
NS(=O)(=O)c1ccc(C(=O)N2CCc3cc(O)ccc3C2c2ccccc2)cc1 (racemic)	50.6 nM
COc1cc2c(cc1OC)C(c1ccc(Cl)cc1)N(C(=O)c1ccc(S(N)(=O)=O)cc1)CC2 (racemic)	91.4 nM
NS(=O)(=O)c1ccc(C(=O)N2CCc3cc(O)c(O)cc3C2c2ccc(Br)cc2)cc1 (racemic)	81.5 nM
NS(=O)(=O)c1ccc(C(=O)N2CCc3cc(O)ccc3C2c2ccccc2)cc1 (single isomer, unassigned; Enantiomer-1)	73.2 nM
COc1ccc2c(c1)CCN(C(=O)c1ccc(S(N)(=O)=O)cc1)C2c1ccccc1 (single isomer, unassigned; enantiomer 2)	58.7 nM
NS(=O)(=O)c1ccc(C(=O)N2CCc3cc(O)ccc3C2c2ccccc2)cc1 (single isomer, unassigned; enantiomer 2)	39.8 nM

Further lines, results first:

Ki	SMILES
32.7 nM	NS(=O)(=O)c1ccc(C(=O)N2CCc3cc(O)c(O)cc3[C@H]2c2ccccc2)cc1
39.2 nM	NS(=O)(=O)c1ccc(C(=O)N2CCc3cc(O)c(O)cc3[C@@H]2c2ccccc2)cc1
4.9 nM	COc1cc2c(cc1OC)C(c1ccccc1)N(C(=O)c1ccc(S(N)(=O)=O)cc1)CC2 (racemic)
9.1 nM	COc1cc2c(cc1OC)C(c1ccc(F)cc1)N(C(=O)c1ccc(S(N)(=O)=O)cc1)CC2 (racemic)
8.2 nM	NS(=O)(=O)c1ccc(C(=O)N2CCc3cc(O)c(O)cc3C2c2ccc(F)cc2)cc1 (racemic)
9 nM	NS(=O)(=O)c1ccc(C(=O)N2CCc3cc(O)c(O)cc3C2c2ccc(Cl)cc2)cc1 (racemic)
36.9 nM	NS(=O)(=O)c1ccc(C(=O)N2CCc3cc(O)c(O)cc3C2c2ccccc2)cc1 (racemic)
5 nM	COc1cc2c(cc1OC)C(c1ccccc1)N(C(=O)c1ccc(S(N)(=O)=O)cc1)CC2 (single isomer, unassigned; enantiomer 1)
25.3 nM	COc1ccc2c(c1)CCN(C(=O)c1ccc(S(N)(=O)=O)cc1)C2c1ccccc1 (single isomer, unassigned; enantiomer 1)
4.8 nM	COc1cc2c(cc1OC)C(c1ccccc1)N(C(=O)c1ccc(S(N)(=O)=O)cc1)CC2 (single isomer, unassigned; enantiomer 2)

target: Carbonic anhydrase 12 (Homo sapiens, UniProt O43570); test: Inhibition of human carbonic anhydrase 12 incubated for 15 mins prior to testing by stopped flow CO2 hydration assay
Sequence (O43570 whole entry): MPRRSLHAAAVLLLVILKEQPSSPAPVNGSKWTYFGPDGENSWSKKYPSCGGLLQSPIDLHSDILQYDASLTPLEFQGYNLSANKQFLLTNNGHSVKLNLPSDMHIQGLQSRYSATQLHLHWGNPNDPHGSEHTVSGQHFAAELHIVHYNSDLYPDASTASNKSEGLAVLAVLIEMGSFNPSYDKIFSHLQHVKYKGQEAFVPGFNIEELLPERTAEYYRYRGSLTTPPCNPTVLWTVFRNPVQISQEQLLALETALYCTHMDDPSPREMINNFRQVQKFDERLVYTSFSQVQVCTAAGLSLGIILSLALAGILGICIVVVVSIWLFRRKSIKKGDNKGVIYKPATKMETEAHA

Ki	SMILES
7.6 nM	NS(=O)(=O)c1ccc(C(=O)N2CCc3cc(O)c(O)cc3C2c2ccc(Cl)cc2)cc1 (racemic)
